# Measured values taken from ChEMBL document CHEMBL6078712, “Triterpenoid phthalimides as selective anti-cancer agents targeting mitochondrial apoptosis” (Eur J Med Chem, 2025).
# Calls of active or inactive are those of the source. No cut-off for these calls is given here.
# Assays:
# [1] = Stability in human plasma assessed as compound remaining at 2 uM incubated for 120 mins by RF-MS analysis; type: ADME, cell-free; conditions: read-out: Stability
# Outline: (§1)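 Human plasma stability, plasma protein binding and liver microsome stability, each run in triplicate. Error deviations below 10 %.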
# [2] = Metabolic stability in human liver microsomes assessed as parent compound remaining at 2 uM incubated for 15 mins in presence of NADPH by RF-MS analysis; type: ADME, Microsome; conditions: read-out: Stability; outline: as §1
# K562 = test: Cytotoxicity against human K562 cells assessed as inhibition of cell growth incubated for 72 hrs by MTS assay; type: functional, cell-based; conditions: K562, 72 h
# Outline: (§2)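 MTS assay on eight human cancer lines and two non-tumour fibroblast lines. IC50 is the concentration that inhibits cell growth by 50 %. SD typically up to 15 % of the mean.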
# CCRF-CEM [3] = test: Induction of apoptosis in human CCRF-CEM cells assessed as late apoptotic cells at 5 times IC50 incubated for 24 hrs by Annexin V-FITC and PI staining based flow cytometric analysis (reference value: 0.4 %); type: functional
# Outline: (§3)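 Washed in Ca2+-containing binding buffer, then stained 15 min at room temperature in the dark with Annexin V-FITC and propidium iodide (PI at half the kit-recommended level). Read at once by flow cytometry with a 488 nm laser, ≥10,000 cells. Debris excluded; quadrants viable, early apoptotic, late apoptotic/necrotic, necrotic. Three independent experiments.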
# HCT-116 = test: Cytotoxicity against human HCT-116 cells assessed as inhibition of cell growth incubated for 72 hrs by MTS assay; type: functional, cell-based; conditions: HCT-116, 72 h; outline: as §2
# CCRF-CEM [4] = test: Induction of apoptosis in human CCRF-CEM cells assessed as upregulation of BIM expression at 1 to 5 times IC50 incubated for 24 hrs by Western blotting analysis; type: functional, cell-based
# Outline: (§4)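 30 µg protein per lane on SDS-PAGE, transferred to nitrocellulose, blocked in 5 % BSA/TBS-Tween. Primary antibodies overnight at 4 °C (Akt, P-Akt Ser473, STAT-3, caspase-3, PARP, cyclin D, cyclin A, Bcl-xL, Bak, Bid, Bim), then HRP secondary and ECL detection. GAPDH as loading control.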
# [5] = Stability in human plasma assessed as compound remaining at 2 uM incubated for 60 mins by RF-MS analysis; type: ADME, cell-free; conditions: read-out: Stability; outline: as §1
# HCT 116 TP53(-/-) = test: Cytotoxicity against human HCT116-p53-null cells assessed as inhibition of cell growth incubated for 72 hrs by MTS assay; type: functional, cell-based; outline: as §2
# CCRF-CEM [6] = test: Cytotoxicity against human CCRF-CEM cells assessed as inhibition of cell growth incubated for 72 hrs by MTS assay; type: functional, cell-based; outline: as §2
# CCRF-CEM [7] = test: Induction of apoptosis in human CCRF-CEM cells assessed as late apoptotic cells at 1 times IC50 incubated for 24 hrs by Annexin V-FITC and PI staining based flow cytometric analysis (reference value: 0.4 %); type: functional; outline: as §3
# U2OS = test: Cytotoxicity against human U2OS cells assessed as inhibition of cell growth incubated for 72 hrs by MTS assay; type: functional, cell-based; outline: as §2
# CCRF-CEM [8] = test: Induction of apoptosis in human CCRF-CEM cells assessed as downregulation of BCL-XL expression at 5 times IC50 incubated for 24 hrs by Western blotting analysis; type: functional, cell-based; outline: as §4
# [9] = Cytotoxicity against human MRC5 cells assessed as inhibition of cell growth incubated for 72 hrs by MTS assay; type: toxicity, cell-based; outline: as §2
# [10] = Metabolic stability in human liver microsomes assessed as parent compound remaining at 2 uM incubated for 30 mins in presence of NADPH by RF-MS analysis; type: ADME, Microsome; conditions: read-out: Stability; outline: as §1
# CCRF-CEM [11] = test: Inhibition of DNA synthesis in human CCRF-CEM cells at 1 times IC50 incubated for 24 hrs by BrdU incorporation based flow cytometry; type: functional
# Outline: (§5)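 Fixed in ice-cold 70 % ethanol, DNA denatured in 2 M HCl for 30 min, neutralised with borax. Stained with anti-BrdU plus FITC secondary, then PI/RNase A for 1 h. Flow cytometry; % BrdU-positive cells.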
# CCRF-CEM [12] = test: Inhibition of RNA synthesis in human CCRF-CEM cells at 1 times IC50 incubated for 24 hrs by BrU incorporation based flow cytometry; type: functional
# Outline: (§6)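 Fixed in 1 % paraformaldehyde/0.05 % NP-40 (15 min at room temperature, then 4 °C overnight). Stained with cross-reacting anti-BrdU plus FITC secondary (45 min each), then PI/RNase A. Flow cytometry; % BrU-positive cells.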
# A549 = test: Cytotoxicity against human A549 cells assessed as inhibition of cell growth incubated for 72 hrs by MTS assay; type: functional, cell-based; conditions: A549, 72 h; outline: as §2
# CCRF-CEM [13] = test: Inhibition of RNA synthesis in human CCRF-CEM cells at 5 times IC50 incubated for 24 hrs by BrU incorporation based flow cytometry; type: functional; outline: as §6
# [14] = Cytotoxicity against human K562-Tax cells assessed as inhibition of cell growth incubated for 72 hrs by MTS assay; type: functional, cell-based; outline: as §2
# CCRF-CEM [15] = test: Induction of apoptosis in human CCRF-CEM cells assessed as early apoptotic cells at 1 times IC50 incubated for 24 hrs by Annexin V-FITC and PI staining based flow cytometric analysis (reference value: 2.1 %); type: functional; outline: as §3
# CEM-DNR = test: Cytotoxicity against human CEM-DNR cells assessed as inhibition of cell growth incubated for 72 hrs by MTS assay; type: functional, cell-based; outline: as §2
# CCRF-CEM [16] = test: Induction of apoptosis in human CCRF-CEM cells assessed as necrotic cells at 5 times IC50 incubated for 24 hrs by Annexin V-FITC and PI staining based flow cytometric analysis (reference value: 0.4 %); type: functional; outline: as §3
# CCRF-CEM [17] = test: Induction of apoptosis in human CCRF-CEM cells assessed as early apoptotic cells at 5 times IC50 incubated for 24 hrs by Annexin V-FITC and PI staining based flow cytometric analysis (reference value: 2.1 %); type: functional; outline: as §3
# CCRF-CEM [18] = test: Induction of apoptosis in human CCRF-CEM cells assessed as upregulation of BID expression at 1 to 5 times IC50 incubated for 24 hrs by Western blotting analysis; type: functional, cell-based; outline: as §4
# [19] = Cytotoxicity against human BJ cells assessed as inhibition of cell growth incubated for 72 hrs by MTS assay; type: toxicity, cell-based; outline: as §2
# [20] = Metabolic stability in human liver microsomes assessed as parent compound remaining at 2 uM incubated for 60 mins in presence of NADPH by RF-MS analysis; type: ADME, Microsome; conditions: read-out: Stability; outline: as §1
# [21] = Stability in human plasma assessed as compound remaining at 2 uM incubated for 15 mins by RF-MS analysis; type: ADME, cell-free; conditions: read-out: Stability; outline: as §1
# CCRF-CEM [22] = test: Induction of apoptosis in human CCRF-CEM cells assessed as viable cells at 1 times IC50 incubated for 24 hrs by Annexin V-FITC and PI staining based flow cytometric analysis (reference value: 97.4 %); type: functional; outline: as §3
# CCRF-CEM [23] = test: Induction of apoptosis in human CCRF-CEM cells assessed as necrotic cells at 1 times IC50 incubated for 24 hrs by Annexin V-FITC and PI staining based flow cytometric analysis (reference value: 0.4 %); type: functional; outline: as §3
# Mitochondrial membrane = test: Induction of mitochondrial membrane potential depolarization in human CCRF-CEM cells assessed as fold increase in fluorescence intensity incubated for 24 hrs by JC-1 staining based flow cytometry; type: cell membranes
# [24] = Stability in human plasma assessed as compound remaining at 2 uM incubated for 30 mins by RF-MS analysis; type: ADME, cell-free; conditions: read-out: Stability; outline: as §1
# CCRF-CEM [25] = test: Induction of cell cycle arrest in human CCRF-CEM cells assessed as downregulation of Cyclin A expression at 5 times IC50 incubated for 24 hrs by Western blotting analysis; type: functional, cell-based; outline: as §4
# CCRF-CEM [26] = test: Induction of apoptosis in human CCRF-CEM cells assessed as viable cells at 5 times IC50 incubated for 24 hrs by Annexin V-FITC and PI staining based flow cytometric analysis (reference value: 97.4 %); type: functional; outline: as §3
# CCRF-CEM [27] = test: Inhibition of DNA synthesis in human CCRF-CEM cells at 5 times IC50 incubated for 24 hrs by BrdU incorporation based flow cytometry; type: functional; outline: as §5
# [28] = Plasma protein binding in human assessed as fraction bound at 10 uM incubated for 4 hrs by rapid equilibrium dialysis based RF-MS analysis; type: ADME, cell-free; conditions: read-out: PPB (converted); outline: as §1
compound,measurement,setting,value
CC1(C)[C@@H](O)CC[C@]2(C)[C@H]3CC[C@@H]4[C@H]5[C@H](c6cc7c(c(-c8ccccc8)c6)C(=O)N(c6ccccc6)C7=O)CC[C@]5(C(=O)O)CC[C@@]4(C)[C@]3(C)CC[C@@H]12,"remaining at 2 h, 2 µM",[1],89%
same,"remaining at 0.25 h, 2 µM",[2],92%
same,IC50,K562,> 50 µM
same,Activity,CCRF-CEM [3],4.5%
same,IC50,HCT-116,29.4 µM
same,Activity,CCRF-CEM [4],Active
same,"remaining at 1 h, 2 µM",[5],100%
same,IC50,HCT 116 TP53(-/-),> 50 µM
same,IC50,CCRF-CEM [6],5.18 µM
same,Activity,CCRF-CEM [7],3.9%
same,IC50,U2OS,25.9 µM
same,Activity,CCRF-CEM [8],Active
same,IC50 at 72 h,[9],> 50 µM
same,"remaining at 0.5 h, 2 µM",[10],87%
same,inhibition (INH),CCRF-CEM [11],35.2%
same,inhibition (INH),CCRF-CEM [12],28.4%
same,IC50,A549,> 50 µM
same,inhibition (INH),CCRF-CEM [13],16.1%
same,IC50,[14],23.1 µM
same,Activity,CCRF-CEM [15],5.4%
same,IC50,CEM-DNR,20 µM
same,Activity,CCRF-CEM [16],0%
same,Activity,CCRF-CEM [17],5.1%
same,Activity,CCRF-CEM [18],Active
same,IC50 at 72 h,[19],> 50 µM
same,"remaining at 1 h, 2 µM",[20],79%
same,"remaining at 0.25 h, 2 µM",[21],96%
same,Activity,CCRF-CEM [22],90.7%
same,Activity,CCRF-CEM [23],0%
same,Activity,Mitochondrial membrane,Dose-dependent-effect
same,"remaining at 0.5 h, 2 µM",[24],95%
same,Activity,CCRF-CEM [25],Active
same,Activity,CCRF-CEM [26],90.4%
same,inhibition (INH),CCRF-CEM [27],37.8%
same,"fraction unbound at 4 h, 10 µM",[28],0.231
